Laboratory results published in the array DNA melting data of Ke et al. (doi:10.1101/2024.01.08.574731).

Experiments:
[1] = folding enthalpy; higher = less favourable; fluorescence melt of hairpins on a sequencing array, two-state fit; conditions: sodium 0.088 M
Method in brief: (§1)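 With Cy3 and quencher oligos annealed, library hairpins on a sequenced MiSeq flow cell were imaged for Cy3 fluorescence in 50 mM Na-HEPES pH 8.0, 25 mM NaCl, in 2.5 °C steps up to 60 °C. Melting temperature and folding enthalpy were derived from bootstrapped two-state fits of signals normalised to pre-quench Cy3 and to control constructs. Four replicates were combined by inverse variance, with fitted temperatures raised by 9.35 °C to match UV melts.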

[2] = melting temperature; fluorescence melt of hairpins on a sequencing array, two-state fit, raised by 9.35 °C to match UV melts; conditions: sodium 0.088 M
Method in brief: as §1

Sequence | folding enthalpy [1] | Tm [2]
GCTCGAGGAAACTTGAGC ((((.((....)).)))) | -158 kJ/mol | 50.8 °C
GCTCGCGAAAGCGGCAGC ((((((....)))..))) | -51 kJ/mol | 48.9 °C
GCTCGCTCGAAAGAGAGC (((..(((....)))))) | -87.1 kJ/mol | 48.6 °C
GCTCGGACGAAAGTCAGC (((..(((....)))))) | -51.6 kJ/mol | 39.1 °C
GCTCGGCGAAAGCACAGC (((..((....))..))) | -51 kJ/mol | 51.2 °C
GCTCGGCGAAAGCATAGC (((..((....))..))) | -51.4 kJ/mol | 44 °C
GCTCGGCGAAAGCCAGGC ((..(((....)))..)) | -52.5 kJ/mol | 58.8 °C
GCTCGGCGAAAGCCTCGC ((..(((....)))..)) | -60.5 kJ/mol | 48.7 °C
GCTCGGCGAAAGCGAAGC (((..((....))..))) | -54.6 kJ/mol | 47.2 °C
GCTCGGCGAAAGCGGCGC ((.(.((....)).).)) | -66.1 kJ/mol | 54 °C
GCTCGGCGAAAGCTGGGC ((.(.((....)).).)) | -109 kJ/mol | 60.9 °C
GCTCGGGGAAACTCGAGC (((((.(....).))))) | -185 kJ/mol | 58.5 °C
GCTCGTGGAAACGTGAGC ((((..(....)..)))) | -89.2 kJ/mol | 46.2 °C
GCTCTACCGAAAGGTAGC (((..(((....)))))) | -38.9 kJ/mol | 31.3 °C
GCTCTACGAAAGTAAGC (((.(((....)))))) | -78.5 kJ/mol | 38.7 °C
GCTCTACGAAAGTATAGC (((.(((....))).))) | -124 kJ/mol | 42.5 °C
GCTCTAGGAAACTAGAAC (.(((((....))))).) | -59.3 kJ/mol | 29.7 °C
GCTCTAGGAAACTAGGGC ((.((((....)))).)) | -137 kJ/mol | 47.1 °C
GCTCTCCGAAAGGACAGC (((.(((....))).))) | -109 kJ/mol | 41.3 °C
GCTCTCGAAAGAGGGAGC ((((((....)))..))) | -91.2 kJ/mol | 45.5 °C
GCTCTCGAAAGAGTCAGC ((((((....)))..))) | -61.5 kJ/mol | 32.9 °C
GCTCTCGAAAGAGTTAGC ((((((....)))..))) | -91 kJ/mol | 35.3 °C
GCTCTCGCGAAAGCGAGC (((..(((....)))))) | -19.1 kJ/mol | 38.3 °C

Sequence | folding enthalpy [1] | Tm [2]
GCTCTGCGAAAGCAAGGC ((..(((....)))..)) | -74 kJ/mol | 46.9 °C
GCTCTGCGAAAGCATAGC (((.(((....))).))) | -175 kJ/mol | 49.8 °C
GCTCTGCGAAAGCGAAGC (((..((....))..))) | -56.9 kJ/mol | 40.8 °C
GCTCTGCGAAAGCGGGGC ((.(.((....)).).)) | -116 kJ/mol | 63.4 °C
GCTCTGCGAAAGCTCAGC (((..((....))..))) | -62.4 kJ/mol | 35.5 °C
GCTCTGCGAAAGCTGTGC ((.(.((....)).).)) | -87.9 kJ/mol | 43.6 °C
GCTCTGCGAAAGCTTAGC (((..((....))..))) | -77.5 kJ/mol | 44.2 °C
GCTCTGGGAAACCAGGGC ((.((((....)))).)) | -159 kJ/mol | 54.6 °C
GCTCTTGGAAACAAGAGC (((((((....))))))) | -156 kJ/mol | 63.2 °C
GCTCTTGGAAACAAGGGC ((.((((....)))).)) | -161 kJ/mol | 50.6 °C
GCTCTTGGAAACGAGAGC (((((.(....).))))) | -126 kJ/mol | 51.2 °C
GCTGAAGGAAACTCCAGC ((((.((....)).)))) | -116 kJ/mol | 40.7 °C
GCTGAAGGAAACTTCAAC (.(((((....))))).) | -75.3 kJ/mol | 29.8 °C
GCTGAAGGAAACTTCAGC (((((((....))))))) | -172 kJ/mol | 62.4 °C
GCTGACGAAAGTCCGAGC ((((((....)))..))) | -73.8 kJ/mol | 37.6 °C
GCTGACGAAAGTCGAGC ((((((....))).))) | -158 kJ/mol | 54.6 °C
GCTGACGAAAGTCGCAGC ((((((....)))..))) | -69.9 kJ/mol | 49.5 °C
GCTGACGAAAGTCTAGC ((((((....))).))) | -92.6 kJ/mol | 51.9 °C
GCTGACGAAAGTCTCAGC ((((((....)))..))) | -87.4 kJ/mol | 40.9 °C
GCTGACGAAAGTCTTAGC ((((((....)))..))) | -94.5 kJ/mol | 39.8 °C
GCTGAGAAATCAGC (((((....))))) | -119 kJ/mol | 53.2 °C
GCTGAGCGAAAGCACCGC ((.(.((....)).).)) | -79.6 kJ/mol | 37.2 °C
GCTGAGCGAAAGCCGAGC (((..((....))..))) | -72.1 kJ/mol | 48.7 °C

Sequence | folding enthalpy [1] | Tm [2]
GCTGAGCGAAAGCGCTGC ((.(.((....)).).)) | -67.6 kJ/mol | 54.7 °C
GCTGAGCGAAAGCTATGC ((..(((....)))..)) | -72.8 kJ/mol | 48.6 °C
GCTGAGCGAAAGCTCTGC ((.((((....)))).)) | -132 kJ/mol | 66.4 °C
GCTGAGCGAAAGCTGCGC ((..(((....)))..)) | -79.6 kJ/mol | 54.7 °C
GCTGAGCGAAAGCTTAGC (((.(((....))).))) | -211 kJ/mol | 57.4 °C
GCTGAGGGAAACCCCAGC ((((.((....)).)))) | -139 kJ/mol | 51.4 °C
GCTGAGGGAAACCTCGGC ((.((((....)))).)) | -167 kJ/mol | 56.8 °C
GCTGATACGAAAGTAAGC (((..(((....)))))) | -60.2 kJ/mol | 33.9 °C
GCTGATCGAAAGATTAGC (((.(((....))).))) | -198 kJ/mol | 51.9 °C
GCTGATGGAAACACCAGC ((((.((....)).)))) | -129 kJ/mol | 45.9 °C
GCTGATGGAAACGTTAGC (((.(.(....).).))) | -46.9 kJ/mol | 27.8 °C
GCTGCAGGAAACCGCAAC (.(((.(....).))).) | -61.1 kJ/mol | 27.3 °C
GCTGCCCCGAAAGGGAGC (((..(((....)))))) | -55.5 kJ/mol | 55.2 °C
GCTGCCGAAAGGCCAAGC ((((((....)))..))) | -64.9 kJ/mol | 46.3 °C
GCTGCCGAAAGGCCCAGC ((((((....)))..))) | -51.1 kJ/mol | 35.8 °C
GCTGCCGAAAGGCCTAGC ((((((....)))..))) | -59.4 kJ/mol | 41 °C
GCTGCCGAAAGGCTAGC ((((((....))).))) | -69.7 kJ/mol | 59.6 °C
GCTGCCGAAAGGCTTAGC ((((((....)))..))) | -67.5 kJ/mol | 45.2 °C
GCTGCGCCGAAAGGCAGC (((..(((....)))))) | -48.2 kJ/mol | 61.1 °C
GCTGCGCGAAAGCAGAGC (((..((....))..))) | -67.2 kJ/mol | 47.7 °C
GCTGCGCGAAAGCCCCGC ((.(.((....)).).)) | -41.7 kJ/mol | 31.8 °C
GCTGCGCGAAAGCGGCGC ((..(((....)))..)) | -65 kJ/mol | 63.7 °C
GCTGCGCGAAAGCGGGGC ((..(((....)))..)) | -113 kJ/mol | 63.1 °C

Sequence | folding enthalpy [1] | Tm [2]
GCTGCGCGAAAGCGTCGC ((..(((....)))..)) | -63.4 kJ/mol | 51.4 °C
GCTGCGCGAAAGCTAAGC (((..((....))..))) | -97.8 kJ/mol | 44 °C
GCTGCGCGAAAGCTCCGC ((.(.((....)).).)) | -51.5 kJ/mol | 38.5 °C
GCTGCGGGAAACCGCAAC (.(((((....))))).) | -47.6 kJ/mol | 45.9 °C
GCTGCGGGAAACCGTGGC ((..(((....)))..)) | -148 kJ/mol | 52.6 °C
GCTGCTCCGAAAGGAAGC (((..(((....)))))) | -58.8 kJ/mol | 47 °C
GCTGCTCGAAAGAGAGC (((.(((....)))))) | -85.8 kJ/mol | 48 °C
GCTGCTGGAAACAGCGGC ((.((((....)))).)) | -189 kJ/mol | 65.8 °C
GCTGCTGGAAACAGTAGC (((.(((....))).))) | -181 kJ/mol | 54.3 °C
GCTGGACGAAAGTCGAGC (((.(((....))).))) | -185 kJ/mol | 56.2 °C
GCTGGAGAAATCCAGC ((((((....)))))) | -150 kJ/mol | 62.9 °C
GCTGGAGGAAACTCTAGC (((.(((....))).))) | -169 kJ/mol | 48.4 °C
GCTGGAGGAAACTTCGGC ((.(.((....)).).)) | -124 kJ/mol | 37.2 °C
GCTGGCGAAAGCCCCAGC ((((((....)))..))) | -61.9 kJ/mol | 43.5 °C
GCTGGCGAAAGCCCGAGC ((((((....)))..))) | -60 kJ/mol | 45.4 °C
GCTGGCGAAAGCCGGAGC ((((((....)))..))) | -47.6 kJ/mol | 56.4 °C
GCTGGCGGAAACGTCGGC ((.(.((....)).).)) | -162 kJ/mol | 53.1 °C
GCTGGGCGAAAGCAAAGC (((..((....))..))) | -87.4 kJ/mol | 54.1 °C
GCTGGGCGAAAGCCAGC (((.(((....)))))) | -93.6 kJ/mol | 68.5 °C
GCTGGGCGAAAGCCTCGC ((..(((....)))..)) | -62.5 kJ/mol | 44.6 °C
GCTGGGCGAAAGCGCTGC ((.(.((....)).).)) | -133 kJ/mol | 60 °C
GCTGGGCGAAAGCGGAGC (((..((....))..))) | -72 kJ/mol | 44.1 °C
